Reference: the array DNA melting data of Ke et al. (doi:10.1101/2024.01.08.574731)

What was measured:
[1] = folding enthalpy; higher = less favourable; fluorescence melt of hairpins on a sequencing array, two-state fit; conditions: sodium 0.088 M
Summary of the method: (§1)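 Cy3 fluorescence of library hairpins on a sequenced MiSeq flow cell, with annealed Cy3 and quencher oligos, was imaged in 50 mM Na-HEPES pH 8.0, 25 mM NaCl in 2.5 °C steps up to 60 °C. Signals were normalised to pre-quench Cy3 and to control variants. Melting temperature and folding enthalpy came from bootstrapped two-state fits, inverse-variance combined over four replicates. Fitted temperatures were raised by 9.35 °C to match UV melts.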

[2] = melting temperature; fluorescence melt of hairpins on a sequencing array, two-state fit, raised by 9.35 °C to match UV melts; conditions: sodium 0.088 M
Summary of the method: as §1

Row | Sequence | folding enthalpy [1] [kcal/mol] | Tm [2] [°C]
1 | GCTAGCGAAAGCTTAAGC ((((((....)))..))) | -16.9 | 43.2
2 | GATCGTACCAACGATC ((((((....)))))) | -36.7 | 55.5
3 | GATCACGAATGTGATC ((((((....)))))) | -37.5 | 67.7
4 | GGGTTCGAAAGAAAGCCC ((((((....)))..))) | -16 | 36
5 | GTCTCTGAAAAGAGAC ((((((....)))))) | -33.4 | 58.1
6 | GCTTCCGAAAGGACAAGC ((((((....)))..))) | -24.2 | 38.5
7 | GGCCTACGAAAGTAAGCC (((.(((....))).))) | -35 | 49.5
8 | CGCACCGGAAACGGCGCG (((.(((....))).))) | -52.1 | 60.9
9 | GTCCTCGAAAGAGTGAC ((((((....))).))) | -25.7 | 46.3
10 | GCGGAGTGCCGC ((((....)))) | -13.7 | 57.1
11 | GGCCACGAAAGTGACGCC ((((((....)))..))) | -21.7 | 52.1
12 | CGTCAACGGAAACGTACG (((..(((....)))))) | -11.4 | 35.6
13 | GGCGTCCGAAAGGAGCC (((.(((....)))))) | -25.9 | 59.5
14 | GATCGGCACGCCGATC ((((((....)))))) | -31.6 | 67.8
15 | GACAACCGAAAGGTGGTC (((.(((....))).))) | -35.3 | 59.2
16 | GTAGGCGAAAGCCTTAC ((((((....))).))) | -9.64 | 44.9
17 | GCTTGGCGAAAGCCTGGC ((..(((....)))..)) | -17.4 | 52.3
18 | GATCGCCGTTGCGATC ((((((....)))))) | -53.2 | 66.2
19 | GTGGTTCCGAAAGGACAC (((..(((....)))))) | -17.3 | 40
20 | GCACTCGGAAACGAGTAC (.(((((....))))).) | -13.6 | 44.1
21 | GCCGCGGGAAACCGCGAC (.(((((....))))).) | -10.8 | 59.7
22 | GCAGAGCGAAAGCCCAGC ((.(.((....)).).)) | -12.2 | 33
23 | GATCGCCTCGCGATC ((((((...)))))) | -30.2 | 68.7

Row | Sequence | folding enthalpy [1] [kcal/mol] | Tm [2] [°C]
24 | GGGGACGAAAGTCGGCCC ((((((....)))..))) | -27.2 | 56.4
25 | GAGGGCGGAAACGCCCCC (.(((((....))))).) | -5.82 | 45.8
26 | GCGATGGGAAACCACCGC (((.(((....))).))) | -48.5 | 51.1
27 | GATCTGTTGTCAGATC ((((((....)))))) | -37.1 | 50.9
28 | GCAACGCGAAAGCATGGC ((.(.((....)).).)) | -13.1 | 33.8
29 | CGATTCGGAAACGATCG (((.(((....)))))) | -32.8 | 44
30 | GCATTCCCGAAAGGGTGC (((..(((....)))))) | -20.9 | 43.5
31 | GAGGTGAAAACCTC (((((....))))) | -22.7 | 53.3
32 | GAAAATGGAAACATTTCC (.(((((....))))).) | -17 | 28.6
33 | GTTTTCGAAAGAAAAC ((((((....)))))) | -29.2 | 57.4
34 | GACAACGAAAGTTCTGTC ((((((....)))..))) | -14.7 | 27
35 | GTCTTCGAAAGAAGGAC ((((((....))).))) | -16.4 | 41.6
36 | GAACGGGGAAACCCGTTC (((((((....))))))) | -34.2 | 67.9
37 | GATCCTACGTAGGATC ((((((....)))))) | -40.6 | 53.3
38 | GATCTCAAGGAGATC ((((((...)))))) | -37.4 | 54.2
39 | GCTGTGCGAAAGCGTAGC (((..((....))..))) | -17.6 | 49.5
40 | GATCCCGAAAGGGGCATC ((((((....)))..))) | -11.6 | 35.6
41 | GATCCCCTGCGGGATC ((((((....)))))) | -33.6 | 58.2
42 | GAGCGAGGAAACTCACTC (((.(((....))).))) | -31 | 42.1
43 | GGGAAGAAATTCCC (((((....))))) | -19.9 | 44.6
44 | GATCTTGGGTAAGATC ((((((....)))))) | -27.6 | 43.2
45 | GAATGCGAAAGCATTC ((((((....)))))) | -27.6 | 68.4
46 | GCTGTGCGAAAGCTTAGC (((..((....))..))) | -22.5 | 41.9
